Source: PubChem BioAssay
S1P1 ag-PAM – agonists and agonism potentiators of human S1P1 receptor; actives 0.57% (n = 56,000); activation, % at 9.5 µM; P21453; S1P1 CRE-bla cells, forskolin, beta-lactamase FRET, potentiator mode; S1P1 agonist co-added at EC20, 2 nM; 100% = saturating reference agonist, 0% = basal;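 active = activation above a cutoff set at the mean activation of all tested compounds plus 3 SD, cut at about 54% in these data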;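 note: forskolin at 4 µM as EC80 and the EC20 agonist is SEW2871; 100% = SEW2871 at its EC100 plus forskolin at EC80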
DPM-DC inhibit – inhibitors of Streptococcus pneumoniae diphosphomevalonate decarboxylase; actives 0.49% (n = 65,000); purified DPM-DC, PK/LDH coupled NADH fluorescence; AID 556; calls only at 10 µM;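 active = the 320 compounds with the highest percent inhibition in the single-dose primary screen, excluding strongly autofluorescent ones, cut at about 32% in these data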;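 note: kinetic rate of NADH fluorescence loss reporting ADP formed by the decarboxylase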
Spn PMK inh – S. pneumoniae PMK inhibition | actives 0.49% (n = 65,000) | inhibition, % at 10 µM | purified PMK, PK/LDH-coupled NADH absorbance 340 nm;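 active = top-ranked compounds by inhibition in the single 10 µM screen, taking a fixed number of the strongest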;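 note: 0% = full reaction with DMSO carrier and 100% = background rate without enzyme reaction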
MK inhibit – blocks S. pneumoniae mevalonate kinase; purified MK, PK/LDH-coupled NADH absorbance 340 nm; inhibition, % at 10 µM; actives 0.48% (n = 65,000); AID 555;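 active = ranked among the strongest by inhibition in the single 10 µM screen, a fixed top-ranked set picked for dose follow-up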
S1P3 agonist – S1P3 (human) receptor agonism. Q99500. S1P3 NFAT-BLA reporter cells, FRET ratio; relative to 1 µM S1P, basal subtracted. activation, % at 4.5 µM. actives 0.1% (n = 60,000). AID 373;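 active = activation above the screen-wide mean plus 3 SD, cut at about 4.5% in these data, passing the limit was not always enough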
Target sequence (Q99500 whole entry, looked up): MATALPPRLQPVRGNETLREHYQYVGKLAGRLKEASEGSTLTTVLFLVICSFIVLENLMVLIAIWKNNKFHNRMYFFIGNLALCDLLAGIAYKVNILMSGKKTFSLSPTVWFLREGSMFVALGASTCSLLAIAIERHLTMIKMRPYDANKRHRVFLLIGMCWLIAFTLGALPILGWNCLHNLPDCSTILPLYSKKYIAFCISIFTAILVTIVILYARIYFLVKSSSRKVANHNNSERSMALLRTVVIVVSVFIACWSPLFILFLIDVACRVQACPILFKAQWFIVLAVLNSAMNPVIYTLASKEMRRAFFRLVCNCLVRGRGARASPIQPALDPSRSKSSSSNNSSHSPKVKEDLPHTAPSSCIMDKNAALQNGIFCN
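Benchmarks: high control 1 µM S1P / System: stable CHO line with human S1P3, Gα16, NFAT-BLA reporter / Dosing: single compound concentration, 4.5 µM final / Timing: 4 h compound at 37 °C, 2 h substrate at RT / Measured by: FRET β-lactamase substrate fluorescence, excitation 405 nm, 460/535 nm emission ratio, background-subtracted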
Hsp90 block – displaces geldanamycin probe from tumor Hsp90. P07900. NCI-N417 lysate Hsp90, Cy3B-geldanamycin FP displacement. inhibition, % at 30 µM. actives 0.35% (n = 64,000);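 active = inhibition above 50%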;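 note: 0% = tracer plus lysate wells and 100% = tracer alone without lysate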
* = called active by the depositor; i = inactive; x = no result given; + = active, no number; [ ] = another dose, or the depositor's remark. Hits are enriched below; roughly 2.2% of the tested compounds scored in any of these assays.

SMILES	S1P1 ag-PAM	DPM-DC inhibit	Spn PMK inh	MK inhibit	S1P3 agonist	Hsp90 block
COc1ccc(OC)c(-n2c(C)nc3cc(C(=O)O)ccc32)c1	-3.1	i	12.0	5.0	-1.6	60.8*
O=C(C1CCN(Cc2ccc(OCc3ccccc3)cc2)CC1)N1CCCC1	-23.0	i	34.0*	59.0*	-1.0	-1.9
O=C(O)CCNc1ccc2c(c1)OCCO2	-15.1	i	17.0	0.0	1.3	-3.6
c1ccc(C(Cc2nc(-c3cccnc3)no2)c2ccccc2)cc1	85.4*	i	6.0	2.0	20.3*	-0.4
CCn1c2c(c3cc(C(=O)O)ccc31)CCCC2=O	-17.7	+	9.0	18.0	-0.6	-6.3
Cc1ccc(CNc2ccc(O)cc2)cc1	-3.5	i	3.0	7.0	-0.4	56.4*
c1ccc(C(Cc2nc(-c3ccccn3)no2)c2ccccc2)cc1	13.6	i	11.0	4.0	10.7*	-3.7
Cc1cc(C)nc(Sc2c(C)nn(-c3ccccc3)c2C)n1	-2.5	i	0.0	8.0	0.0	1.0
CCc1ccccc1Nc1ccc(C(=O)O)cc1N	-6.1	i	14.0	8.0	-0.9	1.9
CCCc1nnc(NC(=O)CN2CCOCC2)s1	-18.0	+	11.0	8.0	0.3	2.7
CCOC(=O)N1CCN(C(=O)C2CCN(S(=O)(=O)N3CCCC3)CC2)CC1	6.7	i	26.0*	0.0	-0.6	0.4
CCOC(=O)c1ccccc1NCN1C(=O)CSC1=O	-8.4	x	29.0*	4.0	0.2	0.6
O=C(CSc1ccc2nnc(-c3ccc(Cl)cc3)n2n1)N1CCN(c2ccccc2)CC1	-16.8	i	19.0	15.0	-0.9	-2.2
Nc1cc(C(=O)O)ccc1Nc1ccccc1	15.1	+	10.0	5.0	-0.7	4.4
CCN(C1CCCCC1)S(=O)(=O)c1ccc(S(=O)(=O)NCCc2ccncc2)cc1	1.6	i	15.0	0.0	0.9	3.5
CC(C)(C)OC(=O)N1CCN(c2ccc(NC(=O)c3cc4ccccc4oc3=O)cc2)CC1	x	i	0.0	8.0	x	-5.0
O=C(O)c1ccc2c(c1)C(=O)N(c1cc(C(=O)O)ccc1Br)C2=O	1.2	i	11.0	8.0	-0.6	-5.1
CCOC(=O)C1C(=O)CC(C)(O)C(C(=O)OCC)C1c1ccco1 (stereo not drawn)	-17.6	i	6.0	0.0	-1.3	23.8
Cc1cc(C)nc(SCC(=O)NCc2ccco2)n1	x	i	19.0	4.0	-0.3	-2.3
CC(C)(C)OC(=O)N[C@@H](Cc1ccccc1)c1nnc(S(=O)(=O)Cc2ccccc2)o1	85.9*	i	19.0	12.0	-0.4	-1.6
CCn1c(SCC(=O)c2[nH]c(C)c(C(C)=O)c2C)nnc1-c1cccs1	8.1	i	27.0*	5.0	0.6	-2.7
O=C(Cn1cccc1)N1CCN(C(c2ccccc2)c2ccccc2)CC1	-0.7	i	11.0	7.0	-0.3	-5.9
CC(C)CC(OC(=O)c1cccs1)C(=O)NCc1cccs1 (stereo not drawn)	3.8	i	21.0	0.0	-0.2	-3.1
COc1cc(NCCCCN)c2ncccc2c1	x	x	x	x	x	26.5
Cc1csc2ncc(C(=O)Nc3cccc(C(F)(F)F)c3)c(=O)n12	-2.7	i	5.0	3.0	-0.1	-3.3
SMILES	S1P1 ag-PAM	DPM-DC inhibit	Spn PMK inh	MK inhibit	S1P3 agonist	Hsp90 block
Cn1ncc2c(Nc3ccccc3Br)ncnc21	-8.3	i	2.0	3.0	-2.8	-2.2
CN(C)c1ccc(CNCCC2(O)CCOC(C)(C)C2)cc1 (stereo not drawn)	12.2	i	61.0*	41.0*	-1.3	-2.7
COc1ccccc1C(c1nnnn1C(C)(C)C)N1CCN(Cc2ccncc2)CC1 (stereo not drawn)	-25.7	i	27.0*	0.0	-0.6	-0.7
C=CCn1c(SCC(=O)N2CCN(C(=O)c3ccco3)CC2)nc2sc(CC)cc2c1=O	-0.6	i	14.0	4.0	-1.0	-0.6
O=S(=O)(Nc1cccc2ccccc12)N1CCCC1	15.3	i	8.0	3.0	-1.4	-0.7
CCCN1CCN(CCCNC(=O)Cn2nc(-c3ccccc3)ccc2=O)CC1	-2.3	i	27.0*	7.0	-1.6	-0.7
CCN(CC)CCCNc1cc(OC)c(Nc2ccccc2)c2cccnc12	x	x	x	x	x	129.5*
CNC(=O)[C@H]1O[C@@H](n2cnc3c(NCc4ccc(N)cc4)ncnc32)C(O)[C@H]1O (stereo partly drawn)	x	x	x	x	x	-0.2
